Assay results gathered from unrelated publications.
Each line is one published result; the experiments were not run side by side.
Matrix: plasma

| Compound | system | setting | half-life |
| --- | --- | --- | --- |
| [2H]c1cc(C)c(NC(=O)c2cnc(Nc3cc(N4CCC(O)CC4)nc(C)n3)s2)c(Cl)c1 | male Sprague-Dawley rat | intravenous, 1 mg/kg | 1.9 h |
| COCC(=O)N1CCC[C@H](C(=O)NCc2nc(-c3ccccc3)cs2)C1 | male Sprague-Dawley rat | intravenous, 1 mg/kg | 6 h |
| Cc1cc(S(=O)(=O)NC2CC(N3CCN(CC4CCN(c5cccc6c5n(C)c(=O)n6C5CCC(=O)NC5=O)CC4)CC3)C2)ccc1Nc1ncc(C(F)(F)F)c(N2CCC[C@](C)(O)C2)n1 (some centres unmarked) | rat | intravenous, 2 mg/kg | 5.1 h |
| CCCCC(=O)Nc1ccc(-c2ccc3ncn(CCC)c(=O)c3c2)cn1 | male rat | oral, 10 mg/kg | 1.09 h |
| Cc1cc(S(=O)(=O)N[C@H]2CC[C@H](N3CCN(CC4CCN(c5cccc6c5n(C)c(=O)n6C5CCC(=O)NC5=O)CC4)CC3)CC2)ccc1Nc1ncc(C(F)(F)F)c(N2CCC[C@](C)(O)C2)n1 (some centres unmarked) | rat | intravenous, 2 mg/kg | 4.3 h |
| O=C1CCC(N2Cc3cc(C4CCN(Cc5ccccc5)CC4)ccc3C2=O)C(=O)N1 (centres unmarked) | male Sprague-Dawley rat | oral, 3 mg/kg | 1.31 h |
| C[C@H]1Oc2cc(cnc2N)-c2c(nn(C)c2C#N)CN(C)C(=O)c2ccc(F)cc21 | Sprague-Dawley rat | intravenous, 1 mg/kg, single dose | 4.05 h |
| Cc1cc(S(=O)(=O)N[C@H]2CC[C@H](CN3CCN(c4cccc(NC5CCC(=O)NC5=O)c4)CC3)CC2)ccc1Nc1ncc(C(F)(F)F)c(N2CCC[C@](C)(O)C2)n1 (some centres unmarked) | rat | intravenous, 2 mg/kg | 3.7 h |
| [2H]C([2H])([2H])NC(=O)c1cc(Oc2ccc(NC(=O)Nc3ccc(Cl)c(C(F)(F)F)c3)cc2)ccn1 | rat | oral, 40 mg/kg, single dose | 23.2 h |
| CC[C@H](C)[C@H](NC(=O)[C@@H]1CCCN1C(=O)CNC(=O)[C@H](Cc1ccccc1)NC(=O)[C@H](CC(N)=O)NC(=O)[C@H](CC(N)=O)NC(=O)[C@H](CO)NC(=O)[C@H](CO)NC(=O)[C@H](Cc1c[nH]cn1)NC(=O)[C@H](CCCNC(=N)N)NC(=O)[C@H](CC(C)C)NC(=O)[C@H](Cc1ccccc1)NC(=O)[C@H](CCC(=O)O)NC(=O)[C@H](C)NC(=O)[C@H](CC(C)C)NC(=O)[C@H](CCCNC(=N)N)NC(=O)[C@H](CCC(N)=O)NC(=O)[C@@H](NC(=O)[C@H](C)NC(=O)[C@@H]1CSSC[C@H](NC(=O)[C@H](CCCCN)NC(=O)CC[C@H](NC(=O)CCCCCCCCCCCCCCCCCCC(=O)O)C(=O)O)C(=O)N[C@@H](CC(N)=O)C(=O)N[C@@H]([C@@H](C)O)C(=O)N[C@@H](C)C(=O)N[C@@H]([C@@H](C)O)C(=O)N1)[C@@H](C)O)C(=O)N[C@@H](CC(C)C)C(=O)N1CCC[C@H]1C(=O)N1CCC[C@H]1C(=O)N[C@H](C(=O)N[C@@H](CC(N)=O)C(=O)N[C@H](C(=O)NCC(=O)N[C@@H](CO)C(=O)N[C@@H](CC(N)=O)C(=O)N[C@H](C(=O)N1CCC[C@H]1C(N)=O)[C@@H](C)O)C(C)C)[C@@H](C)O | male Sprague-Dawley rat | subcutaneous, 30 nmol/kg, single dose | 26.8 h |
| CCOCC(=O)N1CCC[C@H](C(=O)NCc2nc(-c3ccc(C#N)nc3)cs2)C1 | male Sprague-Dawley rat | oral, 3 mg/kg | 1.6 h |
| Cc1cc(S(=O)(=O)N[C@]2(C)C[C@@H](N3CCN(CC4CCN(c5ccc6c(c5F)n(C)c(=O)n6C5CCC(=O)NC5=O)CC4)CC3)C2)ccc1Nc1ncc(C(F)(F)F)c(N2CCC[C@](C)(O)C2)n1 (some centres unmarked) | rat | intravenous, 2 mg/kg | 2.1 h |
| CONC(=O)c1cccc2c1cc(C)n2-c1nc2c(c(NCc3ccccc3)n1)CCCN2 | male Sprague-Dawley rat | intravenous, 1 mg/kg, single dose | 3.13 h |
| C[C@@]12C[C@@]3(O)O[C@@H](O1)[C@]1(COC(=O)c4ccccc4)[C@H]3C[C@@]12O[C@@H]1O[C@H](CO)[C@@H](O)[C@H](O)[C@H]1O | male Sprague-Dawley rat | oral, 80 mg/kg | 11.4 h |
